# According to ChEMBL document CHEMBL4825680, “Structure-based discovery of potent and selective small-molecule inhibitors targeting signal transducer and activator of transcription 3 (STAT3)” (Eur J Med Chem, 2021):
# The source made the active and inactive calls. No cut-off for these calls is given here.
# How the values were obtained:
# [1] = target: T1, Signal transducer and activator of transcription 3 (Homo sapiens, UniProt P40763); test: Inhibition of phosphorylated STAT3 nuclear translocation in human MDA-MB-231 cells after 12 hrs by immunofluorescence analysis; assay type: cell-based; conditions: dose 0.3-3 µM
# T1 sequence (P40763 whole entry): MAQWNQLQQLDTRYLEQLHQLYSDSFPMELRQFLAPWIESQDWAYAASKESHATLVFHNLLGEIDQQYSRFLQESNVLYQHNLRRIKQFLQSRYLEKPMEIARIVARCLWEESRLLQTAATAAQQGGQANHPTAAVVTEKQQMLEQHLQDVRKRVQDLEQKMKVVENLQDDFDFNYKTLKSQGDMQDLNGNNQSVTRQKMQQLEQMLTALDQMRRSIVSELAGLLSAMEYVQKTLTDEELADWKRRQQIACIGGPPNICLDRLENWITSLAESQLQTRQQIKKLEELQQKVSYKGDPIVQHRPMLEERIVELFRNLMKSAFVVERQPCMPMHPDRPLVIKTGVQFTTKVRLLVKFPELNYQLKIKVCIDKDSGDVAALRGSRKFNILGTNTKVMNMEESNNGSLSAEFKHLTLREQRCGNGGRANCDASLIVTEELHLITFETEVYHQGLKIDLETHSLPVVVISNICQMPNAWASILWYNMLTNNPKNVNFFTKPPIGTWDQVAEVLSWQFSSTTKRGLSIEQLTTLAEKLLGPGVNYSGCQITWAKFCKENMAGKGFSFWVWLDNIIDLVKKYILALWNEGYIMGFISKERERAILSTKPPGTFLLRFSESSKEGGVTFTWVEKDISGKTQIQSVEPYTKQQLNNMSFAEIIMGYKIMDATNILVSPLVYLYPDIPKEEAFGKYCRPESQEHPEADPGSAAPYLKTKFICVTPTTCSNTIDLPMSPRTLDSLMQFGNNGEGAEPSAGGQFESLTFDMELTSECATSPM
# Summary of the method: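 MDA-MB-231 cells (constitutively active STAT3) treated with vehicle or compound for 12 h. Immunofluorescence staining with a p-STAT3-specific primary antibody and an Alexa Fluor secondary antibody.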
# [2] = target: T2, Signal transducer and activator of transcription 5A (Homo sapiens) (UniProt P42229); test: Inhibition of STAT5 DNA binding in human MDA-MB-231 cells at 3 uM after 3 hrs by EMSA analysis; assay type: cell-based
# T2 sequence (whole entry): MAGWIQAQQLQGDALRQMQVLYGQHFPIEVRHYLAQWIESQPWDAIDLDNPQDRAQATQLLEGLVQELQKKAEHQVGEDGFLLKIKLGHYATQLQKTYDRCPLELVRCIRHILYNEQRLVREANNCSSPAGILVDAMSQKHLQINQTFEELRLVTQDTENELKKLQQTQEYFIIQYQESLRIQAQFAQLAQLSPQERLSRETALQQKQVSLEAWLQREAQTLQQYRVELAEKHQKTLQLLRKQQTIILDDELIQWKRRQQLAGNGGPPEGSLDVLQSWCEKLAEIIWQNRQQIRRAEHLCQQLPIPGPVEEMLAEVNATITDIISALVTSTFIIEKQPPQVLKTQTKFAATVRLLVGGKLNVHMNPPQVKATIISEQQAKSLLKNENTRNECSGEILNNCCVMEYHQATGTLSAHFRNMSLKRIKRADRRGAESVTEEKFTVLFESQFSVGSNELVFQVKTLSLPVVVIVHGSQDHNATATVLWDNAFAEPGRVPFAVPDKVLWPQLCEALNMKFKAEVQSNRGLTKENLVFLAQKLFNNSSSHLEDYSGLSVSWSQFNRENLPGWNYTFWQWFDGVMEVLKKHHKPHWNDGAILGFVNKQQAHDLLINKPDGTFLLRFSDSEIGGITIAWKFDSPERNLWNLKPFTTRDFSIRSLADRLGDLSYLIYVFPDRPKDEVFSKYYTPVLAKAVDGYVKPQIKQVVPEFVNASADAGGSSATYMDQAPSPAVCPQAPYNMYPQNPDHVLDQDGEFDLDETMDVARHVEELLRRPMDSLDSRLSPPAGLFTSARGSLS
# Summary of the method: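 Cells exposed to vehicle or compound for 3 h. Nuclear extracts prepared and BCA-quantified. Nuclear protein (8–10 µg) incubated with biotinylated STAT3 or STAT5 probe, resolved on 6% native polyacrylamide gel, transferred to nylon membrane and detected with a gel-shift kit.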
# [3] = Induction of apoptosis in human MDA231-LM2-4175 cells assessed as late apoptotic cells at 1 uM after 48 hrs by Annexin-V-FITC/propidium iodide staining based flow cytometric analysis (reference value: 2.60%); assay type: functional
# MDA-MB-231 [4] = test: Inhibition of cell invasion in human MDA-MB-231 cells incubated for 12 hrs by crystal violet staining based transwell assay; assay type: functional; conditions: dose 1-3 µM
# Summary of the method: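 Cells seeded at 1.5×10^4–3×10^4 per well in the upper chamber of 8.0 µm pore Transwell inserts and treated with graded compound for 12 h. Non-invading cells removed with cotton. Invaded cells fixed in 4% paraformaldehyde, stained with crystal violet, photographed and counted. Triplicate.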
# [5] = target: T1, Signal transducer and activator of transcription 3; test: Inhibition of STAT3 phosphorylation at Ser727 residue in human MDA-MB-231 cells at 3 uM after 3 hrs by Western blotting analysis; assay type: cell-based
# MDA-MB-231 [6] = test: Induction of apoptosis in human MDA-MB-231 cells assessed as early apoptotic cells at 1 uM after 48 hrs by Annexin-V-FITC/propidium iodide staining based flow cytometric analysis (reference value: 2.98%); assay type: functional
# [7] = target: T1, Signal transducer and activator of transcription 3; test: Inhibition of STAT3 in human MDA-MB-231 cells assessed as downregulation of Bcl-xL expression at 0.3 to 3 uM after 24 hrs by western blot analysis; assay type: cell-based; conditions: dose 0.3-3 µM
# Summary of the method: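 TNBC cells given vehicle (0.1% DMSO) or graded compound levels for 24 h, lysed in RIPA with PMSF and phosphatase inhibitors. BCA-quantified lysate (20–50 µg) run on SDS-PAGE, transferred to PVDF, blocked in 5% BSA. Probed overnight at 4 °C for Bcl-xL, Mcl-1 and c-Myc, with β-actin. HRP secondary, ECL detection. Three independent experiments.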
# HCC70 [8] = test: Inhibition of colony formation in human HCC70 cells at 0.3 uM after 10 to 15 days by crystal violet staining based assay; assay type: functional, cell-based; conditions: time 10-15 day
# Summary of the method: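 Cells seeded at 0.5×10^3–1×10^3 per well; compound added the next day. Medium and compound renewed every 2–3 days. After about 10–15 days, colonies fixed with 4% paraformaldehyde, stained with crystal violet, scanned and quantified by image analysis. Triplicate.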
# [9] = Antiproliferative activity against human MDA231-LM2-4175 cells assessed as reduction in cell viability after 72 hrs by CCK8 assay; assay type: functional, cell-based; conditions: MDA231-LM2-4175, 72 h
# Summary of the method: (§1)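 Cells seeded at 1000–8000 per well were grown overnight, then exposed to 0.1–100 μM compound or 0.1% DMSO vehicle for 72 h. CCK-8 was added for 0.5–4 h at 37 °C and absorbance read at 480 nm. Viability = (OD compound − blank)/(OD vehicle − blank) × 100, with medium as blank. IC50 fitted from three independent experiments.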
# [10] = Toxicity in NOD/SCID mouse xenografted with patient-derived breast cancer cells assessed as change in body weight at 5 to 15 mg/kg, ip administered once daily for 20 days; conditions: in vivo, 480 h
# [11] = Metabolic stability in human liver microsomes assessed as clearance at 0.1 uM preincubated for 10 mins followed by NADPH addition and measured upto 60 mins by LC-MS/MS analysis; assay type: ADME, Microsome; conditions: 1 h, time <=70 min
# Summary of the method: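 Microsomes at 0.33 mg/mL in 0.1 M Tris pH 7.4 with 5 mM MgCl2; compound final 0.1 μM (0.01% DMSO, 0.005% BSA). Preincubated 10 min at 37 °C, then started with 1 mM NADPH. Sampled at 0, 7, 17, 30 and 60 min and quenched with cold methanol. Centrifuged, then analysed by LC-MS/MS.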
# MDA-MB-231 [12] = test: Induction of apoptosis in human MDA-MB-231 cells assessed as increase in PARP cleavage at 3 uM after 48 hrs by Western blot analysis; assay type: functional, cell-based
# Summary of the method: (§2)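 Cells were treated with vehicle (0.1% DMSO) or compound, then analysed by western blot of RIPA lysates (20–50 μg protein, SDS-PAGE, PVDF) for PARP and cleaved caspase-7, with β-actin as loading control. Three independent experiments.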
# [13] = Induction of apoptosis in human MDA231-LM2-4175 cells assessed as early apoptotic cells at 1 uM after 48 hrs by Annexin-V-FITC/propidium iodide staining based flow cytometric analysis (reference value: 2.49%); assay type: functional
# MDA-MB-468 = test: Induction of apoptosis in human MDA-MB-468 cells assessed as increase in caspase-7 cleavage at 1 uM after 48 hrs by Western blot analysis; assay type: functional, cell-based; summary of the method: as §2
# HCC70 [14] = test: Antiproliferative activity against human HCC70 cells assessed as reduction in cell viability after 72 hrs by CCK8 assay; assay type: functional, cell-based; conditions: HCC70, 72 h; summary of the method: as §1
structure (smiles),measurement,setting,value
O=C(Cc1c(-c2ccccc2)nc2ccccn12)Nc1ccc2c(c1)S(=O)(=O)C=C2,inhibition,[1],Dose-Dependent Effect
same,inhibition,[2],inactive
same,Activity,[3],4%
same,inhibition,MDA-MB-231 [4],Dose-Dependent Effect
same,inhibition,[5],Active
same,Activity,MDA-MB-231 [6],7.38%
same,inhibition,[7],Active
same,inhibition,HCC70 [8],Active
same,IC50,[9],2500 nM
same,Activity,[10],Non-Toxic
same,CLH,[11],87 mL/min/g
same,Activity,MDA-MB-231 [12],Active
same,Activity,[13],6.17%
same,Activity,MDA-MB-468,Active
same,IC50,HCC70 [14],1100 nM
